Autophagy HCS: autophagy modulators in MEF cells, primary screen, imaging, high-content, MEF GFP-LC3; 0.98% of 190,000 active; MEF GFP-LC3 puncta imaging; test concentration mostly 10 µM; AID 463193, 2010; calls only at 10 µM (by protocol);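 active means percentage of spot-positive cells more than 3 SD above its plate mean, without a fluorescence outlier flag or 80% toxicity; inconclusive means no clear call, values can overlap the other calls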
INS promoter inh: inhibitors of insulin promoter-driven GFP, primary screen, imaging, TRM-6 cells (human fetal islet line), eGFP reporter, cell count; inhibition, % at 2 µM; reporter expression induced with tamoxifen; 0.9% of 130,000 active; AID 1273, 2008;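 active means inhibition above the mean plus 3 SD, with well images judged a real hit on visual review, cut at about 60% in these data, passing the limit was not always enough; inconclusive means inhibition over the cutoff but images rejected on review; inactive means inhibition not above the cutoff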
Arbovirus inh: antivirals against arbovirus infection, primary screen, cell-based, full library, 10K replicate subset. arbovirus infection cell-based antiviral screen. inhibition, % at 10 µM. 0.37% of 200,000 active. AID 1251, 2008; in the data active means inhibition above about 30%
RBBP9 inhibitor: human RBBP9 inhibitors, primary screen, biochemical, fluorescence polarization, FP-Rh probe, HTS; Serine hydrolase RBBP9 (Homo sapiens), O75884; recombinant RBBP9; inhibition, % at 7.94 µM; 0.2% of 220,000 active;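 active means inhibition above the campaign mean of all tested compounds plus 3 SD, cut at about 14% in these data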
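Test system: recombinant human RBBP9; Timing: 30 min then 45 min, 25 °C; Detection: fluorescence polarization; Control set: RBBP9 with DMSO as uninhibited control, no-protein wells as full inhibition; Compound dosing: one concentration, 7.94 µM nominal, 0.794% DMSO; Probe or stimulus: FP-Rh activity-based probe, 375 nM before mixing.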
Insulin prom up: insulin promoter activators in MIN6 cells, imaging, high-content screening, mouse beta cells | MIN6 insulin promoter-GFP reporter; hits give high values | z-score at 5 µM | AID 1625, 2009 | 0.3% of 190,000 active;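 active means z-score above 3 at 5 µM with at least 500 cells counted in the well; inconclusive means wells under 500 cells, flagged as cytotoxic or low count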
PKD1 inh: inhibitors of human PKD1 kinase, biochemical, fluorescence polarization; inhibition, % (no concentration beside the values); 0.056% of 200,000 active; Serine/threonine-protein kinase D1 (Homo sapiens), Q15139; PKD1 kinase fluorescence polarization assay; in the data active means inhibition above about 50%
Target sequence (Q15139 whole entry, looked up): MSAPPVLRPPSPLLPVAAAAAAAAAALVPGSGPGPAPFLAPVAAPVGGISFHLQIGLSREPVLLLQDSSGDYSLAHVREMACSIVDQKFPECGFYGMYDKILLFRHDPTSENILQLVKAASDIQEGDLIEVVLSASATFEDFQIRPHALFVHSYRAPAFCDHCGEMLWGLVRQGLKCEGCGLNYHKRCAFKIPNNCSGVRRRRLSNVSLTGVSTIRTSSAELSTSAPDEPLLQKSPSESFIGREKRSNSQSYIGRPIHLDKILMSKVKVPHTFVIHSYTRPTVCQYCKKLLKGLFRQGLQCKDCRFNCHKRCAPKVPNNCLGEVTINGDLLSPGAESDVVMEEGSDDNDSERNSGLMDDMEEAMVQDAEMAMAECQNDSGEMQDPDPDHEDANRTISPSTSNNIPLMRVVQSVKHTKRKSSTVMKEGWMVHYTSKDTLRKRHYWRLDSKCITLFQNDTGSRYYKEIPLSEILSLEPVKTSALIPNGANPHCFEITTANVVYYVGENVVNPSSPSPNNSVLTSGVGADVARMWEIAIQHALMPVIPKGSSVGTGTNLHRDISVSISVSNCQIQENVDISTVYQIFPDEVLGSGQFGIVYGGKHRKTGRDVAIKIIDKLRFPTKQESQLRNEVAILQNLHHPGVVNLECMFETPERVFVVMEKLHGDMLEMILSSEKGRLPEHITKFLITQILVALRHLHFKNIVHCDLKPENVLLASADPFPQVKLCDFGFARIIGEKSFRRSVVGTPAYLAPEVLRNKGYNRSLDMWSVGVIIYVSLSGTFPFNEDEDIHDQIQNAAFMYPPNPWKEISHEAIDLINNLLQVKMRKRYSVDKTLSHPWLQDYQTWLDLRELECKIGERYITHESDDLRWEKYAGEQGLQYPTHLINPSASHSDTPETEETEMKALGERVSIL
A number is an active result; – = inactive; ? = inconclusive; · = no result given; + = active, no number. Sampled rows, rich in hits. Any-hit rate of the full collection: about 2.1%.

SMILES | Autophagy HCS | INS promoter inh | Arbovirus inh | RBBP9 inhibitor | Insulin prom up | PKD1 inh
c1ccc2c(c1)oc1c(NCCCn3ccnc3)ncnc12 | + | – | – | – | – | –
CCOC(=O)c1ccc(NC(=O)CC2S/C(=N/N=C/c3c[nH]c4ccccc34)NC2=O)cc1 (stereo not given) | – | – | 31.1 | – | – | –
CC(NC(=O)C12CC3(C)CC(C)(CC(C)(C3)C1)C2)C(=O)O (stereo not given) | – | 71 | – | – | – | –
O=C(c1cc2ccccc2oc1=O)N1CCN(c2ncccn2)CC1 | – | 79 | – | – | · | –
O=C(/C(=C/c1ccc(Cl)cc1)c1nc2ccccc2[nH]1)c1cccs1 | + | – | – | – | ? | –
CCc1ccc2c(c1)cc(CN(C(=S)Nc1ccc(Cl)cc1)C1CC1)c1nnnn12 | + | · | – | – | – | –
Cc1ccc(S(=O)(=O)N/N=C/c2ccccc2O)cc1[N+](=O)[O-] | + | · | – | – | – | –
Cc1ccc(-c2cc(C(=O)N3CCN(C(=O)c4ccco4)CC3)no2)cc1 | – | – | – | – | – | –
O=C(NC1(C(F)(F)F)NC(=O)N(c2ccc(F)c(Cl)c2)C1=O)c1ccncc1 (stereo not given) | – | – | – | – | 4.5 | –
CC1Oc2ccccc2N(CC(=O)Nc2ccc3c(c2)OCO3)C1=O (stereo not given) | – | – | – | – | – | –
Cc1cc(C)n2cc(CSc3ccccn3)nc2n1 | + | – | – | – | – | –
CCOC(=O)/C(=C\C=C1/Sc2cc(OCC)c(OCC)cc2N1CC)C(C)=O | + | – | – | – | · | –
COc1ccc(C2CC(c3ccc4ccccc4c3)=NN2C(=O)CNC2CCCCC2)cc1 (stereo not given) | + | – | – | – | – | –
COc1cccc(NC(=O)Cc2ccccc2)c1 | – | 73 | – | – | – | –
O=C/C(=C\Nc1ccc(Cl)cn1)c1nc2ccccc2o1 | – | – | – | – | – | –
CCOC(=O)c1c(C)[nH]c(N=Nc2ccc(C)cc2)c1C | – | – | – | – | – | –
Cc1ccc(-c2cc(Cc3ccccc3)c(=O)[nH]n2)cc1 | · | · | · | – | · | ·
CC(C)Oc1ccccc1C1CC(=O)Nc2cc3c(cc21)OCCO3 (stereo not given) | – | – | – | – | – | –
CCOC(=O)c1sc(NC(=O)CSc2nc3c(cc2C#N)CCC3)c(C#N)c1C | – | – | · | – | · | –
O=C(NCCO)/C(=C\c1ccc([N+](=O)[O-])o1)NC(=O)c1ccccc1 | – | · | – | – | – | –
CCOC(=O)c1sc(NC(=O)CSc2nc3c(cc2C#N)CCCCCC3)c(C#N)c1C | + | – | – | – | – | –
COc1ccc(C(=O)c2ccc(OC)c(N)c2)cc1N | + | – | – | – | – | –
Cc1ccc2nc(NC(=O)C3CCCN(S(=O)(=O)c4cccnc4)C3)sc2c1 (stereo not given) | – | · | – | – | – | –
CC1(C)Cc2c(sc3ncn4c(=S)[nH]nc4c23)CO1 | – | – | – | – | – | –
c1ccc(OCCOCCSc2ncccn2)cc1 | – | 81 | – | – | – | –
SMILES | Autophagy HCS | INS promoter inh | Arbovirus inh | RBBP9 inhibitor | Insulin prom up | PKD1 inh
CC(C)c1ccc2c(c1)C1(NN=C(c3ccccc3)S1)C(=O)N2 (stereo not given) | + | – | – | – | · | –
O=C(CCN1CCCCC1)c1ccccc1 | – | – | – | – | – | –
Cc1ccc(-c2nn3c(C)nnc3c3ccccc23)cc1S(=O)(=O)N1CCN(CCO)CC1 | + | · | – | – | – | –
COc1ccc(OC)c(-c2cc(-c3cccnc3)nc(N)c2C#N)c1 | · | · | · | – | – | ·
O=C(Nc1ccc2c(c1)OCO2)N1CCOCC1 | – | – | – | – | – | –
Cn1ncc(Br)c1C(=O)Nc1cccc(C(F)(F)F)c1 | · | · | · | – | – | ·
O=C(CCC1COc2ccccc2O1)N1CCCC1 (stereo not given) | – | – | – | – | – | –
CC(C)N(CCCNC(=O)c1ccc(N2CCCC2=O)cc1)Cc1ccccc1 | – | · | – | – | – | –
Cc1ccc2nc(NC(=O)C3CCCN(S(=O)(=O)c4cnc[nH]4)C3)sc2c1 (stereo not given) | · | · | 59 | – | – | –
COc1ccc(-n2nnnc2SCC(=O)c2ccc3c(c2)OCCO3)cc1 | – | 79.3 | – | – | · | –
O=C(NCc1cccnc1)C(=O)NCC1OCCCN1S(=O)(=O)c1ccc(Cl)cc1 (stereo not given) | – | – | – | – | – | –
CCOC(=O)c1oc2cc(O)ccc2c(=O)c1-c1ccccc1OC | – | – | – | – | – | –
C=CCn1c(Oc2cc(C)ccc2C)nc2c1c(=O)n(C)c(=O)n2C | + | – | – | – | – | –
COc1cc(C2=NOC(C(=O)NCc3ccc(F)cc3)C2)cc(OC)c1OC (stereo not given) | + | – | – | – | – | –
Cc1ccc2nc(N3C(=O)C(O)=C(C(=O)c4cc5ccccc5o4)C3c3cccs3)sc2c1 (stereo not given) | – | – | 32 | – | – | –
CCNC(=O)N1CCN(C(=O)NCC)CC1 | – | · | – | – | – | –
COC(=O)c1ccc(COc2ccc(/C=N/Nc3cccc(C(=O)O)c3)cc2)cc1 | · | · | · | – | – | ·
Cc1nc2cc3ccccc3cc2n1C | – | – | – | – | – | –
CCOC(=O)C1(C)C=C(Nc2ccc(C)cc2)C(=O)N1c1ccc(C)cc1 (stereo not given) | – | 70 | – | – | – | –
N#Cc1c(-c2ccccc2)cc(C2CC2)nc1SCC(=O)c1cccs1 | + | – | – | – | – | –
COc1ccccc1NC(=O)Nc1cc(C(C)(C)C)nn1C | · | · | · | – | – | ·
CCCCCCCCCCCCCCCC[n+]1ccc(/C=N/O)cc1 | – | – | – | 40 | ? | –
Cn1c(=O)oc2cc(S(=O)(=O)N3CCC(C(=O)NCc4ccc(F)cc4)CC3)ccc21 | + | · | – | – | – | –
CCN(CC)CCn1c(=S)[nH]c2ccc(Cl)cc2c1=O | – | · | – | – | 4 | –
COc1ccc2cc3cc(C(=O)NCc4ccco4)oc3nc2c1 | – | – | – | – | – | –
SMILES | Autophagy HCS | INS promoter inh | Arbovirus inh | RBBP9 inhibitor | Insulin prom up | PKD1 inh
CCCCn1c(CNC(C)=O)nc2ccccc21 | – | · | – | – | – | –
COc1ccc(OC)c(/C=C(\NC(=O)c2ccccc2)C(=O)N/N=C/c2ccc(C)s2)c1 | – | · | – | – | – | –
CCOC(=O)C1CCN(C(=O)c2ccc(CNS(=O)(=O)c3ccc(OC)cc3)cc2)CC1 | + | · | – | – | – | –
Oc1cccc(/C=N/NC(=S)Nc2cccnc2)c1O | – | – | – | – | – | –
CCN1/C(=C\C=C2\C(=O)N(C)C(=S)N2C)Sc2ccccc21 | – | · | – | – | · | –
CCOc1cc(C(=O)NC2=NCCS2)cc(OCC)c1OCC | – | – | – | – | – | –

High-throughput results (PubChem)
